From ChEMBL document CHEMBL4017520, “Discovery, Structure-Activity Relationship, and Antiparkinsonian Effect of a Potent and Brain-Penetrant Chemical Series of Positive Allosteric Modulators of Metabotropic Glutamate Receptor 4” (J Med Chem, 2017) come the findings set out here.

Active and inactive are the calls of the source. No cut-off for these calls is given here.

The term half-life denotes the time in which the quantity being followed falls by half. What is called EC50 is the concentration that produces a half-maximal response. By Cmax is commonly meant the peak of the concentration-time curve. A word on the AUC(0-inf): it is total exposure, with the tail of the curve extrapolated. Low values mean less exposure, high ones more exposure. The term Tmax denotes the time from dosing to the highest level.

For data set [1], the target named is Metabotropic glutamate receptor 1 (Homo sapiens) (UniProt Q13255). In words: Activity at human mGlu1 receptor expressed in HEK293 cells co-expressing Gi/Gq assessed as effect on EC20/EC80 glutamate-induced intracellular calcium level up to 10 uM preincubated for 10 mins followed by glutamate addition measured for 3 mins by Fluo4-AM dye based fluorescence assay. In kind it is functional, cell-based. In short, it runs like this: (§1)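 HEK-293 cells were electroporated with the human mGluR plus a promiscuous or chimeric G protein and cultured 24 h, then serum-starved 3 h. Cells were loaded 1.5 h with 1 μM Fluo4-AM in HBSS/HEPES buffer with probenecid and 0.1% BSA. Compound was added for 10 min, then glutamate at EC20 (PAM) or EC80 (NAM), and fluorescence (ex 485/em 525) was read for 3 min.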
(Calcium assays in cells follow changes in intracellular calcium, usually with a dye or a luminescent sensor.)

Data set [2] shares this target. Kind of data set: Activity at human mGlu1 receptor expressed in HEK293 cells co-expressing Gi/Gq assessed as effect on intracellular calcium level up to 10 uM after 10 mins by Fluo4-AM dye based fluorescence assay. In kind it is functional, cell-based. The gist of the method:
(§2)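 HEK-293 cells transiently expressing the human mGluR with a promiscuous or chimeric G protein were serum-starved 3 h and loaded 1.5 h with 1 μM Fluo4-AM. Compound alone was added in assay buffer, and calcium fluorescence (ex 485/em 525) was recorded for 10 min as agonist readout.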

The species named for data set [3] is Rattus norvegicus. In words: Activity at AMPA glutamate receptor in rat cerebral cortex at 10 uM. In short, it runs like this: (§3)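 Inhibition of orthosteric ligand binding to NMDA, AMPA and kainate receptors on rat cerebral cortex membranes, tested up to 10 μM.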
Data set [4] concerns the target Metabotropic glutamate receptor 7 (Homo sapiens) (UniProt Q14831). Kind of data set: Activity at human mGlu7 receptor expressed in HEK293 cells co-expressing Gi/Gq assessed as effect on intracellular calcium level up to 10 uM after 10 mins by Fluo4-AM dye based fluorescence assay. Format: functional, cell-based. The gist of the method:
as §2

For data set [5], the species on record is Rattus norvegicus. In words: Activity at kainate glutamate receptor in rat cerebral cortex at 10 uM. The gist of the method: as §3
Data set [6] addresses Metabotropic glutamate receptor 3 (Homo sapiens) (UniProt Q14832). Kind of data set: Activity at human mGlu3 receptor expressed in HEK293 cells co-expressing Gi/Gq assessed as effect on EC20/EC80 glutamate-induced intracellular calcium level up to 10 uM preincubated for 10 mins followed by glutamate addition measured for 3 mins by Fluo4-AM dye based fluorescence assay. Format: functional, cell-based. In short, it runs like this: as §1

In data set [7] the target is Metabotropic glutamate receptor 5 (Homo sapiens) (UniProt P41594). In words: Activity at human mGlu5 receptor expressed in HEK293 cells co-expressing Gi/Gq assessed as effect on EC20/EC80 glutamate-induced intracellular calcium level up to 10 uM preincubated for 10 mins followed by glutamate addition measured for 3 mins by Fluo4-AM dye based fluorescence assay. In kind it is functional, cell-based. The gist of the method: as §1

The target in data set [8] is D(2) dopamine receptor (Homo sapiens) (UniProt P14416). In words: Antagonist activity at D2L receptor (unknown origin) at 10 uM.
The subject of data set [9] is Rattus norvegicus. Kind of data set: Protection against 6-OHDA induced parkinsonian motor deficit in Sprague-Dawley rat assessed as increase in active time at 30 mg/kg, ip after 28 days post surgery. In kind it is functional, organism-based. In short, it runs like this: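 Adult male Sprague−Dawley rats with bilateral 6-OHDA striatal lesions given compound 30 mg/kg ip or vehicle at T0; spontaneous locomotor activity (active time, slow activity, rearing) counted in 5-min bins versus pre-surgery vehicle; n = 10.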

A short description of data set [10]: Half life in Sprague-Dawley rat plasma at 30 mg/kg, ip administered as single dose by LC-MS/MS analysis. Format: ADME, organism-based. In short, it runs like this:
(§4)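 Single dose ip (10 or 30 mg/kg, rat) or oral (10 mg/kg, rat or mouse); plasma Cmax, Tmax, half-life, AUC0−inf derived; brain concentration and brain/plasma ratio at 30 min postdose. Mean of 3 rats or 2 mice.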

Data set [11] can be described thus: Ratio of drug level in C57BL/6 mouse brain to plasma at 2 mg/kg, iv administered as single dose measured after 30 mins by LC-MS/MS analysis. In kind it is ADME, organism-based. As to conditions: read-out: BPR. The gist of the method:
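Single iv dose, 1 mg/kg in rat or 2 mg/kg in mouse; plasma PK parameters derived; brain/plasma ratio taken at 1 h postdose (rat) or 30 min postdose (mouse). Mean of 3 rats; 2 mice for mouse Cmax and brain/plasma.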

Data set [12] in a line: Half life in Sprague-Dawley rat plasma at 10 mg/kg, ip administered as single dose by LC-MS/MS analysis. Format: ADME, organism-based. The gist of the method:
as §4

Data set [13] can be described thus: Ratio of fraction unbound in Sprague-Dawley rat brain at 30 mg/kg, ip after 60 mins to EC50 for rat mGlu4 receptor expressed in HEK293 cells.
A short description of data set [14]: Ratio of drug uptake in Sprague-Dawley rat brain to plasma at 30 mg/kg, ip after 30 to 60 mins. Format: ADME, organism-based. Conditions: read-out: BPR. The gist of the method:
(§5)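 Rats dosed 30 mg/kg ip; plasma sampled over time, brain measured at 30 and 60 min; brain/plasma ratio averaged over 30 and 60 min.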

Data set [15] deals with Metabotropic glutamate receptor 4 (Homo sapiens, UniProt Q14833). Kind of data set: Positive allosteric modulation of recombinant human mGlu4 receptor expressed in HEK293 cells co-expressing chimeric G protein assessed as increase in EC20 glutamate-induced […]. In kind it is functional, cell-based. A general note: cAMP levels reflect the balance of adenylyl cyclase and phosphodiesterase activity.

A short description of data set [16]: Cmax in Sprague-Dawley rat plasma at 10 mg/kg, po administered as single dose by LC-MS/MS analysis. In kind it is ADME, organism-based. Also on record: dose 10 mg/kg, route oral. In short, it runs like this:
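Rats given a single oral dose of 10 mg/kg. The first plasma sample was taken at 15 min, and sampling continued to 24 h postdose. Brain was sampled at 30 min. Values are the mean (±SEM) of 3 rats.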

Data set [17] is described as follows: Activity at COMT (unknown origin) up to 10 uM. In kind it is ADME. Conditions: human.
Data set [18] is described as follows: AUC (0 to infinity) in Sprague-Dawley rat at 1 mg/kg, iv administered as single dose by LC-MS/MS analysis. Format: ADME, organism-based. Also on record: dose 1 mg/kg, route intravenous, time infinity. As to conditions: in vivo.
Data set [19] in a line: Protein binding in Sprague-Dawley rat brain at 10 uM by rapid equilibrium dialysis. As to conditions: read-out: PB (converted). Format: ADME, tissue-based. (In general: In equilibrium dialysis free small molecules cross a membrane that holds back macromolecules.)
Data set [20] is described as follows: Tmax in Sprague-Dawley rat plasma at 10 mg/kg, ip administered as single dose by LC-MS/MS analysis. In kind it is ADME, organism-based. The gist of the method:
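Single-dose plasma PK after ip (10 or 30 mg/kg) or oral (10 mg/kg) dosing in rats, and oral 10 mg/kg dosing in mice. […] Values are mean ±SEM of 3 rats or 2 mice.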

The nature of data set [21]: AUC (0 to infinity) in C57BL/6 mouse at 2 mg/kg, iv administered as single dose by LC-MS/MS analysis. As to conditions: in vivo. Format: ADME, organism-based. Set-up: dose 2 mg/kg, time infinity, route intravenous.
For data set [22], the system named is Rattus norvegicus. In words: Toxicity in 6-OHDA induced parkinsonian motor deficit Sprague-Dawley rat model assessed as induction of overacting rearing behavior up to 30 mg/kg, ip in presence of L-dopa. Conditions: in vivo. Format: organism-based.
Data set [23] is described as follows: Plasma concentration in Sprague-Dawley rat at 30 mg/kg, ip after 120 mins. In kind it is ADME, organism-based. In short, it runs like this: as §5
Data set [24] in a line: Ratio of drug level in Sprague-Dawley rat brain to plasma at 10 mg/kg, po after 30 mins post dose administered as single dose by LC-MS/MS analysis. In kind it is ADME, organism-based. As to conditions: read-out: BPR. The gist of the method: as §4
Data set [25] can be described thus: Drug uptake in Sprague-Dawley rat brain at 30 mg/kg, ip after 30 mins post dose administered as single dose by LC-MS/MS analysis. As to conditions: read-out: Drug uptake. In kind it is ADME, organism-based. The gist of the method:
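Rats dosed ip at 10 or 30 mg/kg. Plasma Cmax, Tmax, half-life and AUC0–inf were determined. Brain concentration was measured 30 min postdose, and brain/plasma ratio was taken at 30 min. Values are the mean (±SEM) of 3 rats.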

Sequence of Metabotropic glutamate receptor 1 (Homo sapiens) (Q13255 19-1194 limits assumed): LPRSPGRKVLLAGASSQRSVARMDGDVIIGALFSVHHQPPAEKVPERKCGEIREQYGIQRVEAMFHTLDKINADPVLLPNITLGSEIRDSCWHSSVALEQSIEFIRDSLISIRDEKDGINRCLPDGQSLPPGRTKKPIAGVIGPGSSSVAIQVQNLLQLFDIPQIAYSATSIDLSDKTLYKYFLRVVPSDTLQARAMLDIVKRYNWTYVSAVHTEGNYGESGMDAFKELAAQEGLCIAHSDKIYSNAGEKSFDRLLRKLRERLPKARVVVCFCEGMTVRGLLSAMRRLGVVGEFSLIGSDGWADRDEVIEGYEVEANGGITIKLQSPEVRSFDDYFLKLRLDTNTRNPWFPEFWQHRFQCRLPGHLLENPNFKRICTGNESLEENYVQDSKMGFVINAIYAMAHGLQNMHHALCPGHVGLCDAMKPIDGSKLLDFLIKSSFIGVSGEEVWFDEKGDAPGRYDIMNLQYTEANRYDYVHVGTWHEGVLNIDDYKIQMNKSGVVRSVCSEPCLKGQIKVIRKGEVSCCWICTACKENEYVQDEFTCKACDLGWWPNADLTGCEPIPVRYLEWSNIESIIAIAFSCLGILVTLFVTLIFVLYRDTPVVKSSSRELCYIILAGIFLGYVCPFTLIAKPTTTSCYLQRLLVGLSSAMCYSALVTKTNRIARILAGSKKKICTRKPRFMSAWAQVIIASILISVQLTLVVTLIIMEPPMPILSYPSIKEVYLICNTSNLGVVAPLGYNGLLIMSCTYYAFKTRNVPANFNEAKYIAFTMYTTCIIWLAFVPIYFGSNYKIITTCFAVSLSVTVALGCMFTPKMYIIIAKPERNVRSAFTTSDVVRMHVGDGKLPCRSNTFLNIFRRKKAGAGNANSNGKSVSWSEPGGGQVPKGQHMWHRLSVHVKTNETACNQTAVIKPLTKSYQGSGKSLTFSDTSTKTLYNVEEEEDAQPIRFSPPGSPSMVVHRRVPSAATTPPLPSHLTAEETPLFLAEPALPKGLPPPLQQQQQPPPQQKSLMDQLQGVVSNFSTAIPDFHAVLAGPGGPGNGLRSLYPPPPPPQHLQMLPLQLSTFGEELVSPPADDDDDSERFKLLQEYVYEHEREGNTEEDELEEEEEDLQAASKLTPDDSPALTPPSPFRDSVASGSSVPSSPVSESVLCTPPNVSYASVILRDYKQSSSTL
Sequence of Metabotropic glutamate receptor 7 (Homo sapiens) (Q14831 whole entry): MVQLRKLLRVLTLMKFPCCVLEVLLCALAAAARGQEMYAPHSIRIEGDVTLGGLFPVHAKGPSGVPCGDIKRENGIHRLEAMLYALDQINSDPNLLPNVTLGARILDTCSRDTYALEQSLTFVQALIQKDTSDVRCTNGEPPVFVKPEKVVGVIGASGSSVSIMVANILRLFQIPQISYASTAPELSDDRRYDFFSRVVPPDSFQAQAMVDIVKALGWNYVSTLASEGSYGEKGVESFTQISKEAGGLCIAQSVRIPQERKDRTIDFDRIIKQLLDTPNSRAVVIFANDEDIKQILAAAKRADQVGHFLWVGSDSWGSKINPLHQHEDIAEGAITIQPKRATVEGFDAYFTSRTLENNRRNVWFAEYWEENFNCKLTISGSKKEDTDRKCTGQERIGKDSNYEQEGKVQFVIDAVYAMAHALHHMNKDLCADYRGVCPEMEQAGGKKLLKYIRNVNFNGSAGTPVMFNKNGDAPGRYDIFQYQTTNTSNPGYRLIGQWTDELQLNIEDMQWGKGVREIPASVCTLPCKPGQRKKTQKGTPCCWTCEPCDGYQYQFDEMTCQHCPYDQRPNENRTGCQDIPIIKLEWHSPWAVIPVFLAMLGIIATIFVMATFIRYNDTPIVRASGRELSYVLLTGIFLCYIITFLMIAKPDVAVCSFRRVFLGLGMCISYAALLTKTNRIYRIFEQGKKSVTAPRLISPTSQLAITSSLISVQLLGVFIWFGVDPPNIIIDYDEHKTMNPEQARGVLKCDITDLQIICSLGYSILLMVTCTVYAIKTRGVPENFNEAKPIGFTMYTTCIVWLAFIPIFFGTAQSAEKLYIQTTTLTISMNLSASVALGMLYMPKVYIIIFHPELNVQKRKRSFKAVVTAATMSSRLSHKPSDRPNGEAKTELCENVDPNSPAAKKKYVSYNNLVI
Sequence of Metabotropic glutamate receptor 3 (Homo sapiens) (Q14832 23-879 limits assumed): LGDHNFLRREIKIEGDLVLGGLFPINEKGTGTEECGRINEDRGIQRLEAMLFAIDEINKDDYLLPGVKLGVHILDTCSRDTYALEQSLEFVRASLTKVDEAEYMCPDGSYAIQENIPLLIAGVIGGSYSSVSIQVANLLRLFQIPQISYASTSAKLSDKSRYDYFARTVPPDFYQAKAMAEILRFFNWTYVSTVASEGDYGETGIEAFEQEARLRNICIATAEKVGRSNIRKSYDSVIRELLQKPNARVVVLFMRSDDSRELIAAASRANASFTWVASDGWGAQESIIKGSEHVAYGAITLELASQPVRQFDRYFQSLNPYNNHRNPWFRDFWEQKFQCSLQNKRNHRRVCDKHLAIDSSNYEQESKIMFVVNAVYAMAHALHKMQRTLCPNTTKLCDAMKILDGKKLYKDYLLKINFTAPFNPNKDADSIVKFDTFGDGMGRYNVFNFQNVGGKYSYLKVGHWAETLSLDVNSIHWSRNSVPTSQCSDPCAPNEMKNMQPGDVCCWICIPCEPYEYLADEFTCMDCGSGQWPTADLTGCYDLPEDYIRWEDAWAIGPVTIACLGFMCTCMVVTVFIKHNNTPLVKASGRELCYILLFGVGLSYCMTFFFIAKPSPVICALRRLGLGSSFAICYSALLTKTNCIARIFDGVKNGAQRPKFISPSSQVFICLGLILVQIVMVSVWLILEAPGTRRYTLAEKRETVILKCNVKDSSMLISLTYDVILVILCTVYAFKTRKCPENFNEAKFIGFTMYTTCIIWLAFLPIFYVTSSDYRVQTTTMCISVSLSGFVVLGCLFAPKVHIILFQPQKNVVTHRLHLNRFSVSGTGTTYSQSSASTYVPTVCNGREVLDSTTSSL
Sequence of Metabotropic glutamate receptor 4 (Q14833 whole entry): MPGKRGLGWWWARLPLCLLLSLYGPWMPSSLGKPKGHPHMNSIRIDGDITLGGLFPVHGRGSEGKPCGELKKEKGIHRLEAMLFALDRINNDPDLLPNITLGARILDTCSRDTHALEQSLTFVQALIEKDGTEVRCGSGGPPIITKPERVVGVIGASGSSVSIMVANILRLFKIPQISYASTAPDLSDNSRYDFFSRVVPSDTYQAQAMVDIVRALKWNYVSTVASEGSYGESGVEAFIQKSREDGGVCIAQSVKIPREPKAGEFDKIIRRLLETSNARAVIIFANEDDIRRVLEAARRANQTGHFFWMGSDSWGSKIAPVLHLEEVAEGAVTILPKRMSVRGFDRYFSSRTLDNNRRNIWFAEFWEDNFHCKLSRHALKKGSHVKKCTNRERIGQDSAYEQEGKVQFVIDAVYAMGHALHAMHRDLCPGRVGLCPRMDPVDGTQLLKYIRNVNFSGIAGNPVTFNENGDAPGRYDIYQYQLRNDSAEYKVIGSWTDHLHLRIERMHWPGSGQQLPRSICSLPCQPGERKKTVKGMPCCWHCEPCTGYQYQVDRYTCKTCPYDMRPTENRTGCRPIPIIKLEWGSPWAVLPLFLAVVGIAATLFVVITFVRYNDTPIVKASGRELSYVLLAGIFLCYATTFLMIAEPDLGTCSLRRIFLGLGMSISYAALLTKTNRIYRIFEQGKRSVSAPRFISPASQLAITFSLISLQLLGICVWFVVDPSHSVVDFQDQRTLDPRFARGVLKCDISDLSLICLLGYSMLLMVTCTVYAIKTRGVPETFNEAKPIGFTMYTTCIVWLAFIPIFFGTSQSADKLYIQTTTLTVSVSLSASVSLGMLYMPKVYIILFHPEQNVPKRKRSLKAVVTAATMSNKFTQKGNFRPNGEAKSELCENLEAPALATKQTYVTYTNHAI
Sequence of D(2) dopamine receptor (Homo sapiens) (P14416 whole entry): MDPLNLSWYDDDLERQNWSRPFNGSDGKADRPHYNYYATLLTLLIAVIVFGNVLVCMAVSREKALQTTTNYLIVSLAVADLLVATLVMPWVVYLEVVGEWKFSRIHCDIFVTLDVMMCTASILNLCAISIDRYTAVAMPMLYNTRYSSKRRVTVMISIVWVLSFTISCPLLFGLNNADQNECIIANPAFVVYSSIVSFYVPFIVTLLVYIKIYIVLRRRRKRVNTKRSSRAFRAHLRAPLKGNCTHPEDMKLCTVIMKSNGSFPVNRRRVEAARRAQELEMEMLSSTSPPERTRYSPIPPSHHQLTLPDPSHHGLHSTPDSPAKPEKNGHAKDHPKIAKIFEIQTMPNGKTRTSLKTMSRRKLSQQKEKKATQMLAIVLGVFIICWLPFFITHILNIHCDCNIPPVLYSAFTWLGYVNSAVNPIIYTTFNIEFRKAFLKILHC

As for `O/N=c1\cc(-c2cc3cccn3cn2)oc2ccc(OCCN3CCOCC3)cc12` [listing 1 of 2 here], the outcome (in [1]; in data set [2]; in the data set filed under Rattus norvegicus [3]; in data set [4]; in the data set filed under Rattus norvegicus [5]; in [6]) was inactive. Also, the outcome in data set [7] and in [8] was inactive. For the same molecule, the result in the data set on Rattus norvegicus [9] was Active.
In the case of `O/N=c1\cc(-c2cc3cccn3cn2)oc2ccc(OCCN3CCOCC3)cc12` [listing 2 of 2 here], the half-life is 4.5 h in [10] and 4 h in data set [12]. Besides, the Kp at 0.5 h stood at 3.6 in data set [11] and 2.3 in data set [24]. In data set [13], the Ratio was found to be 7.6. For the same molecule, the Kp in [14] is 3.25. The half-maximal effective concentration (EC50) in data set [15] is 70 nM. The peak level in data set [16] (Cmax) was 135 ng/mL. The values for the Activity entry (in data set [17]; in the data set on Rattus norvegicus [22]) were “Not Active” and “Non-Toxic”, respectively. The AUC(0-inf) was found to be 166 ng·h/mL in [18] and 269 ng·h/mL in data set [21]. In addition, the fraction unbound at 10 µM in data set [19] was 0.0076. Further, the Tmax in data set [20] was 0.25 h. For the same molecule, in data set [23], the concentration at 2 h turned out to be 535 ng/mL. Further, the concentration at 0.5 h in data set [25] came out at 22800 ng/g.
